# Laboratory results taken from ChEMBL document CHEMBL1128234, “Isothiocyanate-substituted benzyl ether opioid receptor ligands derived from 6 beta-naltrexol” (J Med Chem, 1995).
# How the values were obtained:
# Mu-type opioid receptor = Mu-type opioid receptor (Cavia porcellus, UniProt P97266); test: Inhibitory concentration was determined against Opioid receptor mu 1 using [3H]- DAMGO radioligand
# How it was run: (§1)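 Guinea pig brain (minus cerebellum) homogenate in 0.05 M Tris pH 7.4, diluted 1:60 (0.8-1.5 mg protein/ml). Ligand tested in duplicate at nine concentrations; 60 min at 25 °C. Nonspecific binding defined with naloxone. Filtration, ice-cold buffer rinse, scintillation counting.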
# [1] = target: Kappa-type opioid receptor (Cavia porcellus, UniProt P41144); test: Inhibitory concentration against Opioid receptor kappa 1 using [3H]- U-69,593 radioligand; how it was run: as §1
# [2] = target: Mu-type opioid receptor (Cavia porcellus) (UniProt P97266); test: Irreversible binding affinity at mu-receptor was evaluated as % of control specific binding remaining unwashed at concentration of 10 (nM) using [3H]-DAMGO radioligand Values from 3 separate assays (+/-10%)
# How it was run: (§2)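 Diluted guinea pig brain homogenate is exposed to ligand for 60 min at 25 °C; protected samples are first preincubated 15 min at 37 °C with 1 naloxone. Washed samples are diluted in ice-cold Tris pH 7.4, spun at 10000g for 15 min at 4 °C, then resuspended and incubated 15 min at 37 °C, twice. Read-out is standard radioligand binding, expressed as % of recovery-sample specific binding. Test ligands run in triplicate; reference averaged over three assays.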
# [3] = Inhibitory concentration was determined against delta-opioid receptor using [3H]- DPDPE radioligand
# [4] = target: Mu-type opioid receptor (Cavia porcellus) (UniProt P97266); test: Irreversible binding affinity at mu-receptor was evaluated as % of control specific binding remaining washed at concentration of 10 (nM) using [3H]DAMGO radioligand Values from 3 separate assays (+/-10%)
# [5] = target: Mu-type opioid receptor (Cavia porcellus) (UniProt P97266); test: Irreversible binding affinity at mu-receptor was evaluated as % of control specific binding remaining protected at concentration of 10 (nM) using [3H]DAMGO radioligand Values from 3 separate assays (+/-10%); how it was run: as §2
# [6] = target: Kappa-type opioid receptor (Cavia porcellus) (UniProt P41144); test: Irreversible binding affinity at Opioid receptor kappa 1 was evaluated as % of control specific binding remaining washed at concentration of 150 (nM) using [3H]U-69593 radioligand; how it was run: as §2
# [7] = target: Opioid receptors; mu/kappa/delta; test: Inhibitory concentration was determined against Opioid receptors using [3H]- bremazocine radioligand; format: protein assay, Cavia porcellus; how it was run: as §1
# [8] = target: Kappa-type opioid receptor (Cavia porcellus) (UniProt P41144); test: Irreversible binding affinity at Opioid receptor kappa 1 was evaluated as % of control specific binding remaining protected at concentration of 150 (nM) using [3H]U-69593 radioligand; how it was run: as §2
# [9] = target: Kappa-type opioid receptor (Cavia porcellus) (UniProt P41144); test: Irreversible binding affinity at Opioid receptor kappa 1 was evaluated as % of control specific binding remaining washed at concentration of 42 (nM) using [3H]U-69593 radioligand; how it was run: as §2
# [10] = target: Kappa-type opioid receptor (Cavia porcellus) (UniProt P41144); test: Irreversible binding affinity at Opioid receptor kappa 1 was evaluated as % of control specific binding remaining unwashed at concentration of 42 (nM) using [3H]U-69593 radioligand; how it was run: as §2
# [11] = target: Mu-type opioid receptor (Cavia porcellus) (UniProt P97266); test: Irreversible binding affinity at mu-receptor was evaluated as % of control specific binding remaining unwashed at concentration of 2.5 (nM) using [3H]DAMGO radioligand; how it was run: as §2
# [12] = target: Mu-type opioid receptor (Cavia porcellus) (UniProt P97266); test: Irreversible binding affinity at mu-receptor was evaluated as % of control specific binding remaining unwashed at concentration of 5 (nM) using [3H]DAMGO radioligand
# How it was run: (§3)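 Guinea pig brain homogenate (less cerebellum) in 0.05 M Trizma pH 7.4, diluted 1:60. It was incubated with ligand 60 min at 25 °C, then diluted in ice-cold buffer and centrifuged 10000g. Washed samples were resuspended in buffer, incubated 15 min at 37 °C and recentrifuged. Binding used 1.0 nM [3H]DAMGO for 60 min at 25 °C, with filtration and counting. Nonspecific binding was set with 10 µM naloxone. Triplicates; % specific binding was taken relative to recovery controls.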
# [13] = target: Mu-type opioid receptor (Cavia porcellus) (UniProt P97266); test: Irreversible binding affinity at mu-receptor was evaluated as % of control specific binding remaining protected at concentration of 2.5 (nM) using [3H]DAMGO radioligand; how it was run: as §2
# [14] = target: Kappa-type opioid receptor (Cavia porcellus) (UniProt P41144); test: Irreversible binding affinity at Opioid receptor kappa 1 was evaluated as % of control specific binding remaining protected at concentration of 42 (nM) using [3H]U-69593 radioligand; how it was run: as §2
# [15] = target: Kappa-type opioid receptor (Cavia porcellus) (UniProt P41144); test: Irreversible binding affinity at Opioid receptor kappa 1 was evaluated as % of control specific binding remaining unwashed at concentration of 30 (nM) using [3H]U-69593 radioligand; how it was run: as §2
# [16] = target: Kappa-type opioid receptor (Cavia porcellus) (UniProt P41144); test: Irreversible binding affinity at Opioid receptor kappa 1 was evaluated as % of control specific binding remaining washed at concentration of 30 (nM) using [3H]U-69593 radioligand; how it was run: as §2
# [17] = target: Mu-type opioid receptor (Cavia porcellus) (UniProt P97266); test: Irreversible binding affinity at mu-receptor was evaluated as % of control specific binding remaining washed at concentration of 2.5 (nM) using [3H]DAMGO radioligand; how it was run: as §3
# [18] = target: Mu-type opioid receptor (Cavia porcellus) (UniProt P97266); test: Irreversible binding affinity at mu-receptor was evaluated as % of control specific binding remaining washed at concentration of 5 (nM) using [3H]-DAMGO radioligand; how it was run: as §3
# [19] = target: Kappa-type opioid receptor (Cavia porcellus) (UniProt P41144); test: Irreversible binding affinity at Opioid receptor kappa 1 was evaluated as % of control specific binding remaining protected at concentration of 30 (nM) using [3H]U-69593 radioligand; how it was run: as §2
# [20] = target: Mu-type opioid receptor (Cavia porcellus) (UniProt P97266); test: Irreversible binding affinity at mu-receptor was evaluated as % of control specific binding remaining protected at concentration of 5 (nM) using [3H]-DAMGO radioligand; how it was run: as §2
# Chain of Kappa-type opioid receptor (P41144 whole entry): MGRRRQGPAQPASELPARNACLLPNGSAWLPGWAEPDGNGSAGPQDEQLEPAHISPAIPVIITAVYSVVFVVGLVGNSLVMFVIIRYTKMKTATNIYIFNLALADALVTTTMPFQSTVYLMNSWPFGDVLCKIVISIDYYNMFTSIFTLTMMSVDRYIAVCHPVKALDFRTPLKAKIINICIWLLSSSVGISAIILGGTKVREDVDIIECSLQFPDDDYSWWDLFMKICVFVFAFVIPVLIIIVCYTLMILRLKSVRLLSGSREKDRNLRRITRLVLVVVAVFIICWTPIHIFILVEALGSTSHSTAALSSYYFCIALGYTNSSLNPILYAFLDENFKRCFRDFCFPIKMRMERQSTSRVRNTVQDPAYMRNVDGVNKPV
# Chain of Kappa-type opioid receptor (Cavia porcellus) (P41144 whole entry): as above
# Chain of Mu-type opioid receptor (P97266 whole entry): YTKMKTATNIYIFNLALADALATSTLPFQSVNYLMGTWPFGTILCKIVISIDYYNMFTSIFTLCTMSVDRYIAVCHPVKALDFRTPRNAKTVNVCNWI
# Chain of Mu-type opioid receptor (Cavia porcellus) (P97266 whole entry): as above
smiles,measurement,setting,value
Oc1ccc2c3c1O[C@H]1[C@@H](O)CC[C@@]4(O)[C@@H](C2)N(CC2CC2)CC[C@]314,IC50,Mu-type opioid receptor,1.1 nM
same,IC50,[1],2.6 nM
Oc1ccc2c3c1OC1[C@H](OCc4ccccc4)CCC4(O)C(C2)N(CC2CC2)CCC314 (stereo partly specified),Control,[2],14%
same,IC50,[3],2.9 nM
same,Control,[4],100%
same,Control,[5],104%
Oc1ccc2c3c1O[C@H]1[C@H](OCc4ccccc4CN=C=S)CC[C@@]4(O)C(C2)N(CC2CC2)CCC314 (stereo partly specified),IC50,Mu-type opioid receptor,20 nM
same,Control,[6],35%
same,IC50,[7],69 nM
same,IC50,[1],43 nM
same,Control,[8],45%
Oc1ccc2c3c1O[C@H]1[C@H](OCc4ccccc4N=C=S)CC[C@@]4(O)C(C2)N(CC2CC2)CCC314 (stereo partly specified),Control,[9],21%
same,Control,[10],13%
same,Control,[11],47%
same,Control,[12],7%
same,Control,[13],68%
same,Control,[14],40%
same,Control,[15],36%
same,IC50,Mu-type opioid receptor,0.8 nM
same,Control,[16],35%
same,Control,[17],40%
same,Control,[18],15%
same,Control,[19],55%
same,IC50,[7],8.8 nM
same,Control,[20],36%
same,IC50,[1],8.2 nM
